Measured values as given in ChEMBL document CHEMBL4665870, “RNA drug discovery: Conformational restriction enhances specific modulation of the T-box riboswitch function” (Bioorg Med Chem, 2020).
Activity calls are given as the source filed them. No cut-off for these calls is given here.

What was measured:
[1] = Binding affinity to 5'TAMRA-antiterminator RNA (unknown origin) assessed as structural changes by fluorescence-monitored ligand binding assay relative to bulge deletion AM
[2] = Inhibition of tRNA-induced Escherichia coli RNA polymerase mediated T-box riboswitch transcription readthrough assessed as overall transcription in presence of RTprb and dsDNA at 100 uM by fluorescence-monitored in vitro transcription assay
Method in brief: (§1)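 In vitro transcription with 10 nM DNA template and 0.05 U/μL E. coli RNA polymerase sigma-saturated holoenzyme. Readout by 100 nM molecular beacon, with or without 30 nM tRNA and 100 μM ligand, at 28 °C. Readthrough = fluorescence at 6 h minus 0 min. Triplicates, unpaired t-test.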

[3] = Effect on HEX-antiterminator RNA-DABCYL (unknown origin) thermal stability at 100 uM by measuring fluorescence by AriaMx Real-Time PCR system
Method in brief: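 100 nM fluorophore–quencher 5′-HEX-AM-3′-DABCYL with 100 μM ligand in 10 mM sodium phosphate, 0.01 mM EDTA, pH 6.5, 5% DMSO. Fluorescence read (ex 535 nm / em 555 nm) while heating 40–90 °C. Tm taken from the first derivative of the raw data.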

[4] = Induction of tRNA-5'TAMRA-antiterminator RNA (unknown origin) complex disruption using fluorescently-labeled AM at 100 uM by fluorescence anisotropy monitored complex disruption assay
Method in brief: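 Fluorescence anisotropy of 100 nM 5′-TAMRA-AM with 2.5 μM tRNA and 100 μM ligand (n = 3). Controls were AM alone (r−) and AM plus tRNA (r+), run in replicate. Significance assessed by unpaired t-test.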

[5] = Inhibition of tRNA-induced Escherichia coli RNA polymerase mediated T-box riboswitch transcription readthrough assessed as riboswitch function in presence of RTprb and dsDNA at 100 uM by fluorescence-monitored in vitro transcription assay; method in brief: as §1
[6] = test system: T-box riboswitch antiterminator RNA (Bacillus subtilis); experiment: Binding affinity to 5'TAMRA antiterminator C11U RNA (unknown origin) assessed as structural changes by fluorescence-monitored ligand binding assay relative to bulge deletion AM

## CC(=O)c1ccc(NC(=O)OC[C@H]2OC(=O)N3CCc4c(-c5ccccc5)nnn4C[C@H]23)cc1
[1]
  Activity: Active
[2]
  inhibition: inactive
[3]
  Activity: inactive
[4]
  Activity: -28%
[5]
  inhibition: Active
[6]
  Activity: Active

## CC(=O)c1ccc(NC(=O)OC[C@H]2OC(=O)N[C@@H]2CN2CCN(c3ccccc3)CC2)cc1
[2]
  inhibition: inactive
[5]
  inhibition: Active

## O=C(Cc1ccccc1)OC[C@@H]1OC(=O)N2CCc3c(-c4ccccc4)nnn3C[C@@H]12
[1]
  Activity: Active
[2]
  inhibition: inactive
[3]
  Activity: inactive
[4]
  Activity: inactive
[5]
  inhibition: Active
[6]
  Activity: Active

## CC(=O)c1ccc(NC(=O)OC[C@@H]2OC(=O)N[C@H]2CN2CCN(c3ccccc3)CC2)cc1
[2]
  inhibition: inactive
[5]
  inhibition: Active

## O=C(Cc1ccccc1)OC[C@H]1OC(=O)N[C@@H]1CN1CCN(c2ccccc2)CC1
[2]
  inhibition: inactive
[5]
  inhibition: Active

## O=C(Cc1ccccc1)OC[C@@H]1OC(=O)N[C@H]1CN1CCN(c2ccccc2)CC1
[2]
  inhibition: inactive
[5]
  inhibition: Active

## O=C(Cc1ccccc1)OC[C@H]1OC(=O)N2CCc3c(-c4ccccc4)nnn3C[C@H]12
[1]
  Activity: Active
[2]
  inhibition: inactive
[3]
  Activity: inactive
[4]
  Activity: inactive
[5]
  inhibition: Active
[6]
  Activity: inactive

## CC(=O)c1ccc(NC(=O)OC[C@@H]2OC(=O)N3CCc4c(-c5ccccc5)nnn4C[C@@H]23)cc1
[1]
  Activity: Active
[2]
  inhibition: inactive
[3]
  Activity: inactive
[4]
  Activity: -20%
[5]
  inhibition: Active
[6]
  Activity: Active
